FGF22 binding: FGF22 (human) thermal shift binding; activity (Tm shift, normalised), % at 9.99 µM; recombinant FGF22 thermal shift, SYPRO orange fluorescence; percent of sucrose octasulfate shift, DMSO zero; Q9HCT0; actives 1.5% (n = 340,000); AID 651658;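 active = mean Tm shift, scaled 0 neutral to 100 positive control, at about 1.3% or above, every replicate too, limit read from the data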
Target sequence (Q9HCT0 whole entry, looked up): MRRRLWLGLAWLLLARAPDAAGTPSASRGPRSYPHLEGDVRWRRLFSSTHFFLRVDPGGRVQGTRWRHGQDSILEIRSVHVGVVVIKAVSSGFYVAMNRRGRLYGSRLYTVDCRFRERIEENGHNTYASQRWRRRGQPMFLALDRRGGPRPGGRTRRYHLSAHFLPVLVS
NR2E3 ag-1: agonists of human NR2E3 nuclear receptor; AID 602229; CHO-S Gal4-NCOR/VP16-NR2E3 two-hybrid, luciferase; inhibition of corepressor binding, % at 3.98 µM; actives 0.35% (n = 360,000);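 active = inhibition above the mean of all tested compounds plus 3 SD, cut at about 70% in these data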;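 also: higher means lower luciferase signal from less NR2E3 corepressor binding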
Target sequence (Q9Y5X4 whole entry, looked up, the tested form may be a part): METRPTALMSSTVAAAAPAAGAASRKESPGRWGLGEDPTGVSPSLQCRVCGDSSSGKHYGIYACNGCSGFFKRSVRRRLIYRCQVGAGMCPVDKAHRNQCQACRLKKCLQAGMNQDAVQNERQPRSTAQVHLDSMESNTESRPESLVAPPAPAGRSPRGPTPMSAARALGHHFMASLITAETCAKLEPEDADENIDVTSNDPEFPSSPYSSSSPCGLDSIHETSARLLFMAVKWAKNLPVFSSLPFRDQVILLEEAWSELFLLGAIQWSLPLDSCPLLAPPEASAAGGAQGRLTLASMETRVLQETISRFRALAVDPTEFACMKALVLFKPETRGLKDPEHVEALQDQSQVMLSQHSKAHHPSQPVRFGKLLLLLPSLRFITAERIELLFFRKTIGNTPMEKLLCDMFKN
Jurkat NFkB inh: inhibitors of the PMA/ionomycin-induced NF-kB reporter in Jurkat cells; inhibition, % at 4 µM; PMA/ionomycin-induced NF-kB luciferase reporter, luminescence; actives 0.53% (n = 330,000); in the data active = inhibition above about 50%
miR-122 sensor: inhibitors of miR-122 in Huh7 cells; Huh7 miR-122 Renilla luciferase sensor, 48 h; neutral wells = 0, positive control = 100; activation (reporter increase), % at 12.5 µM; actives 0.3% (n = 340,000); AID 602342;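 active = mean replicate activation score at least 90 and every replicate individually at or above 90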;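 also: higher luciferase means less miR-122 activity so hits act as miR-122 inhibitors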
697 NFkB inh: lowers PMA/ionomycin-induced NF-kB signal in 697 B cells; actives 0.33% (n = 330,000); AID 435022; 697 B-cell NF-kB luciferase reporter, 16 h; inhibition, % at 4 µM; in the data active = inhibition above about 35%
NR2E3 ag-2: agonists of human nuclear receptor NR2E3; actives 0.12% (n = 320,000); Q9Y5X4; GST-NR2E3/biotin-RetCOR TR-FRET, 1536-well; inhibition of corepressor binding, % at 4.78 µM;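 active = percent inhibition above the cutoff of mean plus 3 SD of all tested compounds, set per screening campaign, cut at about 20% in these data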
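Material: NR2E3–RetCOR corepressor complex / Amount: 1.35 nM GST-NR2E3 / Medium: Tris pH 7.5 / Compound: single nominal compound dose of 4.8 µM / Incubation: 5 h at 4 °C / Technique: TR-FRET, Eu(K)-anti-GST donor, streptavidin-D2 acceptor, ex 340, em 617/671 nm / Read-out basis: percent loss of FRET ratio relative to control wells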
A number is an active result; - = inactive; . = no result shown; [ ] = another dose, or the depositor's remark. Compounds with a hit are over-represented: about 2.2% of the library has one in this group of screens.

SMILES | FGF22 binding | NR2E3 ag-1 | Jurkat NFkB inh | miR-122 sensor | 697 NFkB inh | NR2E3 ag-2
O=C(Cn1c(C(F)(F)F)nc2ccccc21)N=Nc1c(O)[nH]c2ccc(Br)cc12 | 43 | - | - | - | - | -
CC(C)(C)C1CCC2(CC1)C(C#N)=C(SCC(=O)Nc1ccccc1)NC(=O)C2C#N (configuration not stated) | . | 100.4 | - | - | - | -
CCCCSc1nnc(-c2ccccc2NC(C)=O)c(=O)[nH]1 | 43 | - | - | - | - | -
CN1CCN(C(=O)c2ccc(F)c(F)c2)CC1 | - | - | - | - | - | -
C=CCOc1ccc(C[C@H](N)C(=O)NC[C@H]2O[C@@H](n3ccc(N)nc3=O)[C@H](O)[C@@H]2O)cc1 | 43 | - | . | - | . | .
Cc1noc(C)c1NC(=O)N(C)C[C@@H]1OCCCC[C@@H](C)Oc2ccc(NS(=O)(=O)c3ccccc3)cc2C(=O)N([C@H](C)CO)C[C@@H]1C | . | . | . | - | . | .
C[C@H](CO)N1C[C@H](C)[C@H](CN(C)C(=O)CCC(F)(F)F)OCCCC[C@H](C)Oc2ccc(NC(=O)Nc3ccccc3)cc2C1=O | - | . | . | - | . | .
COc1cccc(C(=O)N2C[C@H]3[C@@H](c4ccccc42)[C@@H](CO)N3C(=O)c2ccc(F)cc2)c1 | - | . | . | 229[16.7 µM] | . | .
CN(C)C(=O)c1ccc(-c2ccc3c(c2)[C@@H]2[C@@H](CCN2S(=O)(=O)c2cn(C)cn2)[C@H](CO)N3)cc1 | - | . | . | - | . | .
CCC(=O)Nc1c(C#N)c2nc3ccccc3nc2n1-c1ccc(C)cc1 | - | - | . | . | . | .
C[C@@H]1CN([C@H](C)CO)C(=O)c2cccc(NS(=O)(=O)c3ccc(Cl)cc3)c2O[C@H]1CN(C)Cc1ccc(C(=O)Nc2ccccc2N)cc1 | - | . | . | . | . | .
Cn1c(=O)c2c(nc(NCCNC(=O)c3ccco3)n2Cc2ccc(F)cc2)n(C)c1=O | 1.8 | - | - | . | - | -
O=C(Nc1cccc(F)c1)N1CC(=O)N2[C@H](CO)[C@H](c3ccc(Br)cc3)[C@@H]2C1 | - | . | . | . | . | .
COc1ccc(-n2ncc3c2CC(C)(C)CC3NC(=O)CN2CCOC2=O)cc1 (configuration not stated) | - | - | - | - | - | .
C[C@@H]1CCCCO[C@@H](CN(C)C(=O)C2CCCCC2)[C@H](C)CN([C@H](C)CO)C(=O)c2cc(N(C)C)ccc2O1 | - | . | . | - | . | .
C[C@@H]1CN([C@H](C)CO)C(=O)c2cc(NS(C)(=O)=O)ccc2O[C@@H]1CN(C)CC1CCCCC1 | - | . | . | - | . | .
OCC#Cc1ncc(C(F)(F)F)cc1Cl | 43.4 | - | - | - | - | -
Cc1ccc(S(=O)(=O)Nc2ccc(NC(=O)Nc3cccc(C(F)(F)F)c3)cc2)cc1 | - | - | - | . | - | -
CCC(C)C(=O)Nc1ccc([N+](=O)[O-])cc1OC (configuration not stated) | 43 | - | - | - | - | -
COc1ccc(C(=O)N/C(=C\c2cn(C)c3ccccc23)C(=O)OCCN(C)C)cc1 | 27.9 | - | - | . | - | -
Cc1ccc(N(C(C)C(=O)NCc2ccncc2)S(C)(=O)=O)cc1C (configuration not stated) | 43 | - | - | - | - | -
COCC(=O)Nc1ccc2c(c1)OC[C@H](C)N(CC1CC1)C[C@@H](C)[C@H](OC)CN(C)C2=O | - | . | . | . | . | .
COc1ccc(C)cc1S(=O)(=O)NC1CCCCC1C (configuration not stated) | . | - | - | 133 | - | -
COc1cccc(-c2ccc3n(c2=O)C[C@H]2[C@H](CO)[C@@H](C(=O)NC4CCC4)N[C@@H]32)c1 | - | . | . | - | . | .
Cc1ccc(S(=O)(=O)NCCSc2nnnn2-c2cc(C)ccc2C)cc1 | . | - | - | - | - | -
SMILES | FGF22 binding | NR2E3 ag-1 | Jurkat NFkB inh | miR-122 sensor | 697 NFkB inh | NR2E3 ag-2
Cn1c(Cn2c(=O)sc3ccccc32)nnc1SCC(=O)Nc1ccc2c(c1)OCO2 | 43.9 | - | - | - | - | -
CN1CCN(NC(=S)NC(C)(C)CC(C)(C)C)CC1 | 42.9 | - | - | - | - | -
COc1ccc2nc(NC(=O)CCn3cccc3)sc2c1 | . | - | - | - | - | -
COc1ccc(NC(=O)Nc2ccc3c(c2)C(=O)N([C@H](C)CO)C[C@@H](C)[C@@H](CN(C)S(=O)(=O)c2ccc(OC)cc2)O3)cc1 | - | . | . | 101[16.7 µM] | . | .
O=C(NNS(=O)(=O)c1ccc(Br)cc1)C1CCCCC1 | 43 | - | - | . | - | -
CNC[C@@H]1Oc2c(NC(=O)Nc3ccc4c(c3)OCO4)cccc2C(=O)N([C@H](C)CO)C[C@@H]1C | . | . | . | - | . | .
O=C(NC1CCC1)[C@H]1[C@H](CO)[C@H]2Cn3c(ccc(-c4ccc(F)cc4)c3=O)[C@@H]1N2 | - | . | . | . | . | .
COc1cc(S(=O)(=O)NC2CCCCC2)c(C)cc1C | - | - | - | 163 | - | -
O=S(=O)(Nc1ccc2cn[nH]c2c1)c1cc(Br)ccc1Br | - | - | - | 180 | - | .
C[C@H](CO)N1C[C@H](C)[C@@H](CN(C)C(=O)c2ccncc2)Oc2cc(C#CC3CC3)ccc2S1(=O)=O | - | . | . | - | . | .
Cc1cc(SCn2nnc3ccccc3c2=O)nc2ccccc12 | - | - | - | . | - | -
O=C(NCCCN1CCOCC1)c1cc(-c2ccc(Cl)c(Cl)c2)on1 | - | - | - | - | - | -
CN1CCN(C(=O)c2cc(Oc3c(F)c(F)c(F)c(F)c3F)cc(C(=O)N3CCN(C)CC3)c2)CC1 | 44 | - | - | - | - | -
Cc1nn(C)c(Cl)c1C(=O)NCC(=O)Nc1ccc(C(C)C)cc1 | 44.1 | - | - | - | - | -
CCCC#Cc1cnc2c(c1)C(=O)N([C@H](C)CO)C[C@H](C)[C@@H](CN(C)C(=O)Cc1ccccc1)O2 | - | . | . | - | . | .
O=C(Nc1ccccc1F)N1C[C@H]2[C@@H](c3ccccc31)[C@@H](CO)N2C(=O)c1ccc(F)cc1 | - | . | . | 240[16.7 µM] | . | .
COc1ccccc1CNC(=O)C1CCN(S(=O)(=O)c2ccc(-n3cnnn3)cc2)CC1 | - | - | - | - | - | -
CCCCN1C(=O)C(=O)N(CC(=O)NC2CCCc3ccccc32)C1=O (configuration not stated) | 44 | - | - | . | - | -
COc1ccc([Si](C)(C)[C@H]2[C@H](CCO)O[C@@]3(C(=O)N(Cc4cccc(NC(=O)[C@H](C)O)c4)c4ccccc43)[C@@H]2C)cc1 | 2.9 | . | . | . | . | .
CCC(c1ccccc1)C(CC)c1cc(O)c(O)c(O)c1 (configuration not stated) | 43 | - | . | - | . | .
c1cnc2ncc3sccc3c2c1 | 43.2 | - | - | . | - | -
CC1=NN(c2ccccc2)C(=O)C1N=Nc1ccccc1 (configuration not stated) | - | - | - | . | - | -
Cc1cc(C)n(-c2ccc(C(=O)Nc3nc4ccccc4s3)cc2)n1 | . | - | - | - | - | -
CCC(=O)N1CC[C@@H]2[C@H]1c1cc(-c3ccc(F)cc3)ccc1N[C@@H]2CO | - | . | . | - | . | .
O=C(NC(Cc1ccc(O)cc1)C(=O)O)c1ccco1 (configuration not stated) | 43 | - | - | . | - | -
